Laboratory results published in ChEMBL document CHEMBL3272280, “Prostaglandin isosteres. 1. (8-Aza-, 8,10-diaza-, and 8-aza-11-thia)-9-oxoprostanoic acids and their derivatives” (J Med Chem, 1977).

Tests used:
Mus musculus [1] = species on record: Mus musculus; experiment: Binding affinity to prostaglandin receptor in Charles River CD-1 mouse ovary assessed as increase in cAMP accumulation using [8-14C]adenine at 25 ug/ml after 30 mins relative to control; type: tissue-based; settings: Female gonad
How it was run: (§1)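 Virgin female mice over 70 days old; three ovaries per tube (15-25 mg), denuded of fat, preincubated 60 min at 37 °C in aerated Krebs-Ringer phosphate buffer pH 7.2 with 1 μCi [8-14C]adenine to label ATP. Then 0.2 mL 0.05 M theophylline in 0.15 M NaCl plus compound in 0.1 mL Me2SO added; 30 min, 37 °C. TCA stop, homogenization, [14C]-cAMP isolated including paper chromatography.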

Mus musculus [2] = species on record: Mus musculus; experiment: Binding affinity to prostaglandin receptor in Charles River CD-1 mouse ovary assessed as increase in cAMP accumulation using [8-14C]adenine at 100 ug/ml after 30 mins relative to control; type: tissue-based; settings: Female gonad; how it was run: as §1
Mus musculus [3] = species on record: Mus musculus; experiment: Binding affinity to prostaglandin receptor in Charles River CD-1 mouse ovary assessed as increase in cAMP accumulation using [8-14C]adenine at 1 ug/ml after 30 mins relative to control; type: tissue-based; settings: Female gonad; how it was run: as §1
[4] = Retardation factor, Rf of the compound; type: physicochemical
How it was run: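 Thin-layer chromatography on SiO2 plates; eluent A, CHCl3-CH3OH-HOAc (98:1:1), other eluents as designated.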

Rattus norvegicus = species on record: Rattus norvegicus; experiment: Displacement of [3H-PGE1] from Sprague-Dawley rat kidney prostaglandin receptor after 60 mins by scintillation counting analysis
How it was run: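 Kidney plasma membrane binding fraction from male rats (120-150 g); 125 μg of it incubated with 0.4 ng [3H]-PGE1 and test compound, 60 min, 37 °C. Diluted with 0.01 M Tris HCl-saline pH 7.5, bound label collected by filtration, rinsed, counted by liquid scintillation. Duplicate runs at each of three concentrations.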

Mus musculus [5] = species on record: Mus musculus; experiment: Binding affinity to prostaglandin receptor in Charles River CD-1 mouse ovary assessed as increase in cAMP accumulation using [8-14C]adenine at 10 ug/ml after 30 mins relative to control; type: tissue-based; settings: Female gonad; how it was run: as §1
Mus musculus [6] = species on record: Mus musculus; experiment: Binding affinity to prostaglandin receptor in Charles River CD-1 mouse ovary assessed as increase in cAMP accumulation using [8-14C]adenine at 50 ug/ml after 30 mins relative to control; type: tissue-based; settings: Female gonad; how it was run: as §1
[7] = Dissociation constant, pKa of the compound; type: physicochemical
Mus musculus [8] = species on record: Mus musculus; experiment: Binding affinity to prostaglandin receptor in Charles River CD-1 mouse ovary assessed as increase in cAMP accumulation using [8-14C]adenine at 0.05 ug/ml after 30 mins relative to control; type: tissue-based; settings: Female gonad; how it was run: as §1
Mus musculus [9] = species on record: Mus musculus; experiment: Binding affinity to prostaglandin receptor in Charles River CD-1 mouse ovary assessed as increase in cAMP accumulation using [8-14C]adenine at 0.1 ug/ml after 30 mins relative to control; type: tissue-based; settings: Female gonad; how it was run: as §1
Mus musculus [10] = species on record: Mus musculus; experiment: Binding affinity to prostaglandin receptor in Charles River CD-1 mouse ovary assessed as increase in cAMP accumulation using [8-14C]adenine at 0.01 ug/ml after 30 mins relative to control; type: tissue-based; settings: Female gonad; how it was run: as §1
Mus musculus [11] = species on record: Mus musculus; experiment: Binding affinity to prostaglandin receptor in Charles River CD-1 mouse ovary assessed as increase in cAMP accumulation using [8-14C]adenine at 200 ug/ml after 30 mins relative to control; type: tissue-based; settings: Female gonad; how it was run: as §1

Row | fold change (FC) (Mus musculus [1]) | fold change (FC) (Mus musculus [2]) | fold change (FC) (Mus musculus [3]) | Rf [4] | Activity (Rattus norvegicus) | fold change (FC) (Mus musculus [5]) | fold change (FC) (Mus musculus [6]) | pKa [7] | fold change (FC) (Mus musculus [8]) | fold change (FC) (Mus musculus [9]) | fold change (FC) (Mus musculus [10]) | fold change (FC) (Mus musculus [11]) | Compound
1 | 8 | 13 | 0.7 | 0.25 | 8.3 µgequiv | – | – | – | – | – | – | – | CCCCCCCCC1CCC(=O)N1CCCCCCC(=O)O (racemic)
2 | 26 | – | 10 | – | – | 25 | 19 | – | – | – | – | – | CCCCC[C@H](O)CC[C@H]1CCC(=O)[C@@H]1CCCCCCC(=O)O
3 | 8 | 18 | 0.9 | 0.15 | 4.6 µgequiv | – | – | 5.25 | – | – | – | – | CCCCCC(O)CCC1CCC(=O)N1CCCCCCC(=O)O (mixture of isomers)
4 | 2 | 7 | – | 0.13 | – | – | – | – | – | – | – | – | O=C(O)CCCCCCN1C(=O)CS(=O)(=O)C1CCC(O)COc1ccc(F)cc1 (mixture of isomers)
5 | 62 | 62 | 54 | – | 1 ngequiv | 60 | – | – | 25 | 29 | 8 | – | CCCCC[C@H](O)/C=C/[C@H]1[C@H](O)CC(=O)[C@@H]1CCCCCCC(=O)O
6 | 8 | 25 | 1.4 | 0.12 | 0.39 µgequiv | – | – | – | – | – | – | – | CCCCCC(O)CCC1SCC(=O)N1CCCCCCC(=O)O (mixture of isomers)
7 | 14 | 23 | 2 | – | 833 ngequiv | 11 | 16 | – | – | – | – | 16 | CCCCCC(O)CCCC(CCCCCCC(=O)O)C(C)=O (configuration not stated)
8 | 5 | 9 | – | 0.84 | 19.6 µgequiv | – | – | – | – | – | – | – | CCCCCCCCc1c[nH]c(=O)n1CCCCCCC(=O)O
9 | 27 | 38 | 14 | – | – | 24 | – | – | – | 2 | – | – | CCCCCC(O)CCCC(CCCCCCC(=O)O)S(C)(=O)=O (configuration not stated)
10 | 3 | 6 | – | 0.2 | 5 µgequiv | – | – | – | – | – | – | – | CCCCCCCCC1C(=O)NC(=O)N1CCCCCCC(=O)O (racemic)
11 | 27 | 37 | 5 | 0.24 | 0.06 µgequiv | 23 | – | – | – | – | – | – | CCCCCC(O)CCC1N(CCCCCCC(=O)O)C(=O)CS1(=O)=O (mixture of isomers)
